Experimental data reported in ChEMBL document CHEMBL5233202, “Metabolically stable apelin-analogues, incorporating cyclohexylalanine and homoarginine, as potent apelin receptor activators” (RSC Med Chem, 2021).
Non-standard residues stand in square brackets, D forms with d. Residues, ends and D or L forms follow the SMILES beside them. Phe(4-Br) = N[C@@H](Cc1ccc(Br)cc1)C(=O)O; hArg = N=C(N)NCCCC[C@H](N)C(=O)O; Cha = N[C@@H](CC1CCCCC1)C(=O)O; NMeL = CN[C@@H](CC(C)C)C(=O)O; Nle = CCCC[C@H](N)C(=O)O; Aib = CC(C)(N)C(=O)O

Tests used:
[1] = Stability in human plasma assessed as half life at 1 mM measured for 24 hrs by LC-MS analysis; format: ADME, cell-free
Procedure, shortened: (§1)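 Plasma (20 μL, human or murine) prewarmed to 37 °C, then 5 μL of 1 mM peptide added and incubated at 37 °C. Samples quenched at 1, 3, 6 and 24 h with 6 M GuHCl/80% ACN and Dans-YVG internal standard, centrifuged, solid-phase extracted and analyzed by LC-MS. Peptide/standard peak-area ratio normalized to 0 h; triplicates.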

Mus musculus [2] = assay: Hypotensive effect in anesthetized wild type mouse assessed as change in mean arterial blood pressure at 1.4 uM/Kg, iv administered via right jugular vein measured for 60 mins; format: functional; conditions: 1 h
Procedure, shortened: (§2)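 Anesthetized mice received peptide at 1.4 μM kg−1 body weight, or equal-volume saline, by injection into the right jugular vein (n = 3). HR, MABP, SBP and DBP were recorded from blood pressure traces and reported as mean ± S.E.M.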

Apelin receptor [3] = molecular target: T1, Apelin receptor (Rattus norvegicus, UniProt Q9JHG3); assay: Displacement of [125I]-pyr-1-apelin-13 from EGFP tagged rat apelin receptor expressed in CHO cell membrane incubated for 3 hrs by gamma counter analysis; format: cell membranes
T1 sequence (Q9JHG3 whole entry): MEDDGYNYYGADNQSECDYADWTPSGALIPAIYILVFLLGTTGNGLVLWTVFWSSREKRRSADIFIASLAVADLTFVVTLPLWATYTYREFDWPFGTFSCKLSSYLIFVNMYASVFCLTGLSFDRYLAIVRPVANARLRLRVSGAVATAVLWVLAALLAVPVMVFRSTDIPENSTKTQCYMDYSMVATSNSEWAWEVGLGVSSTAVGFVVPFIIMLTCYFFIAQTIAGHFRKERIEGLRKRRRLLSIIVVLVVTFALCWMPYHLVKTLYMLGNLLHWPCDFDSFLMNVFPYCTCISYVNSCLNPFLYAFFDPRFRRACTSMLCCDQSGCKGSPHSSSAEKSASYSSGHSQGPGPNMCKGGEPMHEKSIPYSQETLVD
Procedure, shortened: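 Crude membranes (1 μg/assay) from CHO cells stably expressing wild-type rat APJ-EGFP, incubated 3 h at 20 °C with 0.2 nM [125I]-pyr-1-apelin-13 (Lys8 Bolton–Hunter monoiodinated) and competitor at various concentrations. Binding buffer: 50 mM HEPES, 5 mM MgCl2, 1% BSA, pH 7.5. Quenched with cold buffer, GF/C filtered and washed, gamma counted; triplicates.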

Mus musculus [4] = assay: Hypotensive effect in anesthetized wild type mouse assessed as total time duration of hypotensive effect at 1.4 uM/Kg, iv administered via right jugular vein measured for 60 mins; format: functional; conditions: 1 h; procedure, shortened: as §2
Apelin receptor [5] = molecular target: T2, Apelin receptor (Homo sapiens, UniProt P35414); assay: Activation of recombinant human APJ receptor expressed in rat Chem-5 cells assessed as increase in Ca2+ mobilization by FLIPR Calcium 6-QF fluorescent dye based assay; format: cell-based
T2 sequence (P35414 whole entry): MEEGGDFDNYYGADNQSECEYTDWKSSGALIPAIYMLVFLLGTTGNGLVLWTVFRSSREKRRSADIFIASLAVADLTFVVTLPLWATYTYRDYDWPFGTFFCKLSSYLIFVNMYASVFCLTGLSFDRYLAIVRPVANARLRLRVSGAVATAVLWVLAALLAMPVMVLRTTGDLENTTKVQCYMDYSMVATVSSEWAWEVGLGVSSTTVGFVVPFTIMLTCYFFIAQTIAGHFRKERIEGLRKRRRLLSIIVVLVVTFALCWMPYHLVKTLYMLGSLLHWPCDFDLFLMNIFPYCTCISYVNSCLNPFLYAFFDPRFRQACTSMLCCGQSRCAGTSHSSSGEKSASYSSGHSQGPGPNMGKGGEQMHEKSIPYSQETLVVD
Procedure, shortened: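 Frozen Chem-5 cells stably expressing human APJ, thawed per supplier protocol, loaded 1 h with Calcium 6-QF dye in HBSS/20 mM HEPES/0.2% DMSO/2.5 mM probenecid, pH 7.6. Cells washed three times and rested 10 min, then read on FLIPR. Agonist response taken as maximum fluorescence change over baseline. pEC50 from four-parameter logistic fit; triplicates.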

Neprilysin (NEP) = Neprilysin (NEP) (Homo sapiens, UniProt P08473); assay: Proteolytic stability assessed as recombinant human NEP-mediated compound degradation by measuring half life incubated for 24 hrs by LC-MS analysis; format: ADME; conditions: recombinant human neprilysin (NEP)
Neprilysin = Neprilysin (Homo sapiens, UniProt P08473); assay: Proteolytic stability assessed as recombinant human NEP-mediated compound degradation incubated for 24 hrs by LC-MS analysis; format: ADME
Procedure, shortened: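 Recombinant human NEP diluted to 2 ng μL−1 in NEP-B buffer and preincubated 10 min at 37 °C. Peptide (1 mM aqueous solution) added and incubated at 37 °C. Aliquots taken at 0, 2, 10, 20 and 48 h, quenched and quantified by LC-MS; triplicate per time point.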

[6] = Stability in mouse plasma assessed as half life at 1 mM measured for 24 hrs by LC-MS analysis; format: ADME, cell-free; procedure, shortened: as §1
[7] = Protein binding in pooled human plasma at 100 uM incubated for 3 hrs by equilibrium dialysis method; format: ADME, cell-free; conditions: read-out: PPB (converted)
Procedure, shortened: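 Equilibrium dialysis. DMSO stock (1 mM) diluted to 100 μM final in 55% pooled human plasma stabilized with EDTA and MLN-4760, dialyzed against PBS pH 7.4 at 37 °C, 120 rpm, 3 h. Retentate diluted with PBS and dialysate with plasma, then quenched with 10% TFA/acetonitrile. Dans-YVG internal standard added, centrifuged, LC-MS.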

Chain of Neprilysin (NEP) (P08473 whole entry): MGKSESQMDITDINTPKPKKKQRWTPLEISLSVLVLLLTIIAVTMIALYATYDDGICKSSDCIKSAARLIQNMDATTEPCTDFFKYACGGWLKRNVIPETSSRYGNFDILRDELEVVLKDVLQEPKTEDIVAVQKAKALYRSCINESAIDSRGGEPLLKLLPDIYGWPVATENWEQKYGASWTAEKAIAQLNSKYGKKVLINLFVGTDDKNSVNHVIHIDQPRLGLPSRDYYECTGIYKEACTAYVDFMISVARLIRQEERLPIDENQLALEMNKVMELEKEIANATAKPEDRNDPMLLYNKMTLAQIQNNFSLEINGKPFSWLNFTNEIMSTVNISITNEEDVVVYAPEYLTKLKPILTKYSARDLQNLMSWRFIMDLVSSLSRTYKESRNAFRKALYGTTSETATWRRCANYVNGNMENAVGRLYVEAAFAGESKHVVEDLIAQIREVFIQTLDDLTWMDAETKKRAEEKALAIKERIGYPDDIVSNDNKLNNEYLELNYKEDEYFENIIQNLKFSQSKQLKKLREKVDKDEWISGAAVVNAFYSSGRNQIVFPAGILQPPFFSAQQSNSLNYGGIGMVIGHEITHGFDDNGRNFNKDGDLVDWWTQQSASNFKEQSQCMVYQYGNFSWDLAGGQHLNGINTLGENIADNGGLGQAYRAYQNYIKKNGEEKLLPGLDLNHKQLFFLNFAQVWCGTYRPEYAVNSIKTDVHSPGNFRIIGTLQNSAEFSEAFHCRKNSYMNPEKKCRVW
Chain of Neprilysin (P08473 whole entry): as above

half-life at 1000 µM [1] [h]	Ki (Apelin receptor [3]) [nM]	EC50 (Apelin receptor [5]) [nM]	half-life (Neprilysin (NEP)) [h]	Stability (Neprilysin)	half-life at 1000 µM [6] [h]	fraction unbound at 3 h, 100 µM [7]	SMILES	Activity (Mus musculus [2]) [mmHg]	Time (Mus musculus [4]) [min]
3.06	0.832	6.76	40.6				CCCC[C@H](NC(=O)[C@@H]1CCCN1C(=O)CNC(=O)[C@H](CCCCN)NC(=O)[C@H](Cc1c[nH]cn1)NC(=O)[C@H](CO)NC(=O)[C@H](CC(C)C)NC(=O)[C@H](CCCCNC(=N)N)NC(=O)[C@@H]1CCCN1C(=O)[C@H](CCCNC(=N)N)NC(=O)[C@H](CCC(N)=O)NC(=O)[C@H](CCCNC(=N)N)NC(=O)[C@H](CCCNC(=N)N)NC(=O)[C@H](Cc1ccccc1)NC(=O)[C@@H](N)CCCCN)C(=O)NC(C)(C)C(=O)N[C@@H](Cc1ccc(Br)cc1)C(=O)O (H-KFRRQRP[hArg]LSHKGP[Nle][Aib][Phe(4-Br)]-OH)	40.45	60
3.54		6.76	40.3				CCCC[C@H](NC(=O)[C@@H]1CCCN1C(=O)CNC(=O)[C@H](CCCCN)NC(=O)[C@H](Cc1c[nH]cn1)NC(=O)[C@H](CO)NC(=O)[C@H](CC(C)C)N(C)C(=O)[C@H](CCCNC(=N)N)NC(=O)[C@@H]1CCCN1C(=O)[C@H](CCCNC(=N)N)NC(=O)[C@@H]1CCC(=O)N1)C(=O)NC(C)(C)C(=O)N[C@@H](Cc1ccc(Br)cc1)C(=O)O	9.52	26
1.31	0.676	2.19	19				CCCC[C@H](NC(=O)[C@@H]1CCCN1C(=O)CNC(=O)[C@H](CCCCN)NC(=O)[C@H](Cc1c[nH]cn1)NC(=O)[C@H](CO)NC(=O)[C@H](CC(C)C)NC(=O)[C@H](CCCCNC(=N)N)NC(=O)[C@@H]1CCCN1C(=O)[C@H](CCCNC(=N)N)NC(=O)[C@@H]1CCC(=O)N1)C(=O)NC(C)(C)C(=O)N[C@@H](Cc1ccc(Br)cc1)C(=O)O	26.44	60
0.81		4.27	10.3				CCCC[C@H](NC(=O)[C@@H]1CCCN1C(=O)CNC(=O)[C@H](CCCCN)NC(=O)[C@H](Cc1c[nH]cn1)NC(=O)[C@H](CO)NC(=O)[C@H](CC(C)C)NC(=O)[C@H](CCCNC(=N)N)NC(=O)[C@@H]1CCCN1C(=O)[C@H](CCCNC(=N)N)NC(=O)[C@@H]1CCC(=O)N1)C(=O)NC(C)(C)C(=O)N[C@@H](Cc1ccc(Br)cc1)C(=O)O	23.88	60
2.58	0.372	3.72	21.9				CCCC[C@H](NC(=O)[C@@H]1CCCN1C(=O)CNC(=O)[C@H](CCCCN)NC(=O)[C@H](Cc1c[nH]cn1)NC(=O)[C@H](CO)NC(=O)[C@H](CC1CCCCC1)NC(=O)[C@H](CCCCNC(=N)N)NC(=O)[C@@H]1CCCN1C(=O)[C@H](CCCNC(=N)N)NC(=O)[C@@H]1CCC(=O)N1)C(=O)NC(C)(C)C(=O)N[C@@H](Cc1ccc(Br)cc1)C(=O)O	15.33	57
5.63	1.41	275		Stable	0.38		CCCC[C@H](NC(=O)[C@@H]1CCCN1C(=O)CNC(=O)[C@H](CCCCN)NC(=O)[C@H](Cc1c[nH]cn1)NC(=O)[C@H](CO)NC(=O)[C@H](CC(C)C)N(C)C(=O)[C@H](CCCCNC(=N)N)NC(=O)[C@@H]1CCCN1C(=O)[C@H](CCCNC(=N)N)NC(=O)[C@H](CCC(N)=O)NC(=O)[C@H](CCCNC(=N)N)NC(=O)[C@H](CCCNC(=N)N)NC(=O)[C@H](Cc1ccccc1)NC(=O)[C@@H](N)CCCCN)C(=O)NC(C)(C)C(=O)N[C@@H](Cc1ccc(Br)cc1)C(=O)O (H-KFRRQRP[hArg][NMeL]SHKGP[Nle][Aib][Phe(4-Br)]-OH)	34.69	60
8.29		2.75	> 48		0.99	0.45	CCCC[C@H](NC(=O)[C@@H]1CCCN1C(=O)CNC(=O)[C@H](CCCCN)NC(=O)[C@H](Cc1c[nH]cn1)NC(=O)[C@H](CO)NC(=O)[C@H](CC(C)C)N(C)C(=O)[C@H](CCCNC(=N)N)NC(=O)[C@@H]1CCCN1C(=O)[C@H](CCCNC(=N)N)NC(=O)[C@H](CCC(N)=O)NC(=O)[C@H](CCCNC(=N)N)NC(=O)[C@H](CCCNC(=N)N)NC(=O)[C@H](Cc1ccccc1)NC(=O)[C@@H](N)CCCCN)C(=O)NC(C)(C)C(=O)N[C@@H](Cc1ccc(Br)cc1)C(=O)O (H-KFRRQRPR[NMeL]SHKGP[Nle][Aib][Phe(4-Br)]-OH)	31.98	60
1.77	0.575	2.4	22.1				CCCC[C@H](NC(=O)[C@@H]1CCCN1C(=O)CNC(=O)[C@H](CCCCN)NC(=O)[C@H](Cc1c[nH]cn1)NC(=O)[C@H](CO)NC(=O)[C@H](CC1CCCCC1)NC(=O)[C@H](CCCNC(=N)N)NC(=O)[C@@H]1CCCN1C(=O)[C@H](CCCNC(=N)N)NC(=O)[C@@H]1CCC(=O)N1)C(=O)NC(C)(C)C(=O)N[C@@H](Cc1ccc(Br)cc1)C(=O)O	0.23	15
4.34	1.58	3.8	47				CCCC[C@H](NC(=O)[C@@H]1CCCN1C(=O)CNC(=O)[C@H](CCCCN)NC(=O)[C@H](Cc1c[nH]cn1)NC(=O)[C@H](CO)NC(=O)[C@H](CC1CCCCC1)NC(=O)[C@H](CCCNC(=N)N)NC(=O)[C@@H]1CCCN1C(=O)[C@H](CCCNC(=N)N)NC(=O)[C@H](CCC(N)=O)NC(=O)[C@H](CCCNC(=N)N)NC(=O)[C@H](CCCNC(=N)N)NC(=O)[C@H](Cc1ccccc1)NC(=O)[C@@H](N)CCCCN)C(=O)NC(C)(C)C(=O)N[C@@H](Cc1ccc(Br)cc1)C(=O)O (H-KFRRQRPR[Cha]SHKGP[Nle][Aib][Phe(4-Br)]-OH)	19.72	60
6.28	1.1	4.37	46.4		0.52	0.35	CCCC[C@H](NC(=O)[C@@H]1CCCN1C(=O)CNC(=O)[C@H](CCCCN)NC(=O)[C@H](Cc1c[nH]cn1)NC(=O)[C@H](CO)NC(=O)[C@H](CC1CCCCC1)NC(=O)[C@H](CCCCNC(=N)N)NC(=O)[C@@H]1CCCN1C(=O)[C@H](CCCNC(=N)N)NC(=O)[C@H](CCC(N)=O)NC(=O)[C@H](CCCNC(=N)N)NC(=O)[C@H](CCCNC(=N)N)NC(=O)[C@H](Cc1ccccc1)NC(=O)[C@@H](N)CCCCN)C(=O)NC(C)(C)C(=O)N[C@@H](Cc1ccc(Br)cc1)C(=O)O (H-KFRRQRP[hArg][Cha]SHKGP[Nle][Aib][Phe(4-Br)]-OH)	44.9	60
